Data taken from paper PMC9073132 (Journal of Pharmaceutical Analysis, 2021).

assay type: in vivo, Wistar rats; conditions: intragastric crude VB extract 200 mg/kg; concentrations lower than LLOQ
In short: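 Male Wistar rats (200 ± 20 g) were acclimated 7 days with food and water ad libitum. Crude extract, predissolved in 0.5% DMSO and dispersed in 5 mg/mL sodium carboxymethylcellulose, was given intragastrically at 200 mg/kg. Heparinized blood was taken on ice at 0–24 h (12 points) and spun; plasma was held at −20 °C. Plasma (100 μL) plus IS was extracted with ethyl acetate, then 14 bufadienolides quantified by UHPLC-MS/MS against LLOQ.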

Q: For `C[C@]12CC[C@H]3[C@@H](CC[C@@H]4C[C@@H](O)CC[C@@]43C=O)[C@]13O[C@@H]3CC2c1ccc(=O)oc1` (stereo partly drawn) [CS16, resibufagin], which “Detection in rat plasma samples over the sampling period (LC-MS/MS quantitation)” value is on record?
A: The value was “not detected”.

Q: With `CC(=O)O[C@H]1[C@H]2O[C@]23[C@@H]2CC[C@@H]4C[C@@H](O)CC[C@]4(C=O)[C@H]2CC[C@]3(C)[C@H]1c1ccc(=O)oc1` [CS17, 19-oxocinobufagin] as the molecule, how does the “Detection in rat plasma samples over the sampling period (LC-MS/MS quantitation)” value read?
A: The value was “not detected”.

Q: With `CC(=O)O[C@H]1C[C@]2(O)[C@@H]3CC[C@@H]4C[C@@H](O)CC[C@]4(C)[C@H]3CC[C@]2(C)[C@H]1c1ccc(=O)oc1` [CS15, bufotalin] as the molecule, how does the “Detection in rat plasma samples over the sampling period (LC-MS/MS quantitation)” value read?
A: Its value is “not detected”.

Q: Which “Detection in rat plasma samples over the sampling period (LC-MS/MS quantitation)” value does the source give for `CC(=O)O[C@H]1[C@H]2O[C@]23[C@@H]2CC[C@]4(O)C[C@@H](O)CC[C@]4(C)[C@H]2CC[C@]3(C)[C@H]1c1ccc(=O)oc1` [CS19, cinobufotalin] here?
A: Its value is “not detected”.

same assay, conditions: male, Wistar, rat, plasma, po, 200 mg/kg

Q: For `C[C@]12CC[C@H](O)C[C@H]1CC[C@@H]1[C@@H]2CC[C@]2(C)[C@@H](c3ccc(=O)oc3)C[C@H]3O[C@]132` [CS22, resibufogenin], which AUC(0-t) is on record?
A: The AUC(0-t) was 4.53 ± 0.701 ng·h/mL.

Q: And the Cmax?
A: Its Cmax is 3.79 ± 3.78 ng/mL.

Q: What about the MRT last of the same molecule?
A: The MRT last was 0.836 ± 0.141 h.

Q: What about the Tmax of the same molecule?
A: Its Tmax is 0.333 ± 0.204 h.

Q: And the half-life?
A: Its half-life is 1.2 ± 0.477 h.

Q: For `C[C@]12CC[C@H](O)C[C@H]1CC[C@@H]1[C@@H]2CC[C@]2(C)[C@@H](c3ccc(=O)oc3)CC[C@]12O` [CS21, bufalin], which AUC(0-t) is on record?
A: Its AUC(0-t) is 17 ± 1.76 ng·h/mL.

Q: What about the Cmax of the same molecule?
A: Its Cmax is 7.08 ± 1.85 ng/mL.

Q: And the MRT last?
A: The MRT last was 1.48 ± 0.115 h.

Q: What about the Tmax of the same molecule?
A: The Tmax was 0.396 ± 0.292 h.

Q: What about the half-life of the same molecule?
A: The half-life was 1.77 ± 0.821 h.

Q: What does the source list for `C[C@]12CC[C@H](O)C[C@H]1CC[C@@H]1[C@@H]2CC[C@]2(C)[C@@H](c3ccc(=O)oc3)[C@@H](O)[C@H]3O[C@]132` [CS30, desacetylcinobufagin]?
A: AUC(0-t): 104 ± 6.06 ng·h/mL; Cmax: 24.1 ± 2.27 ng/mL; MRT last: 4.67 ± 1.01 h; Tmax: 0.875 ± 0.25 h; half-life: 10.8 ± 5.24 h

Q: Which AUC(0-t) does the source give for `C[C@]12CC[C@H](O)C[C@H]1CC[C@@H]1[C@@H]2[C@H](O)C[C@]2(C)[C@@H](c3ccc(=O)oc3)CC[C@]12O` [CS36, gamabufotalin] here?
A: Its AUC(0-t) is 223 ± 11.3 ng·h/mL.

Q: What about the Cmax of the same molecule?
A: The Cmax was 84.4 ± 4 ng/mL.

Q: What about the MRT last of the same molecule?
A: Its MRT last is 2.5 ± 0.603 h.

Q: And the Tmax?
A: Its Tmax is 0.812 ± 0.125 h.

Q: And the half-life?
A: Its half-life is 2.82 ± 1.27 h.

Q: With `C[C@]12CC[C@H](O)C[C@@]1(O)CC[C@@H]1[C@@H]2CC[C@]2(C)[C@@H](c3ccc(=O)oc3)CC[C@]12O` [CS14, telocinobufagin] as the molecule, how does the AUC(0-t) read?
A: The AUC(0-t) was 7.22 ± 0.428 ng·h/mL.

Q: And the Cmax?
A: The Cmax was 4.84 ± 1.09 ng/mL.

Q: What about the MRT last of the same molecule?
A: Its MRT last is 0.932 ± 0.129 h.

Q: What about the Tmax of the same molecule?
A: The Tmax was 0.521 ± 0.315 h.

Q: And the half-life?
A: Its half-life is 1.88 ± 1.19 h.

Q: With `CC(=O)O[C@H]1[C@H]2O[C@]23[C@@H]2CC[C@@H]4C[C@@H](O)CC[C@]4(C)[C@H]2CC[C@]3(C)[C@H]1c1ccc(=O)oc1` [CS23, cinobufagin] as the molecule, how does the AUC(0-t) read?
A: Its AUC(0-t) is 5.2 ± 2.83 ng·h/mL.

Q: And the Cmax?
A: Its Cmax is 7.29 ± 10.4 ng/mL.

Q: And the MRT last?
A: Its MRT last is 0.913 ± 0.23 h.

Q: What about the Tmax of the same molecule?
A: The Tmax was 0.833 ± 0.825 h.

Q: And the half-life?
A: The half-life was 1.32 ± 0.526 h.

same assay, conditions: rat plasma, intragastric crude VB extract 200 mg/kg, n=4

Q: Which results are given for `CC(=O)O[C@H]1[C@H]2O[C@]23[C@@H]2CC[C@]4(O)C[C@@H](O)CC[C@]4(C=O)[C@H]2CC[C@]3(C)[C@H]1c1ccc(=O)oc1` [CS11, 19-oxocinobufotalin]?
A: AUC(0-t): 3.669 ± 0.511 ng·h/mL; Cmax: 2.752 ± 0.814 ng/mL; MRT(0-t): 0.942 ± 0.05 h; Tmax: 0.562 ± 0.239 h; t1/2: 2.614 ± 2.802 h

Q: With `C[C@]12CC[C@H](O)C[C@H]1CC[C@@H]1[C@@H]2[C@H](O)C(=O)[C@]2(C)[C@@H](c3ccc(=O)oc3)CC[C@]12O` [CS03, arenobufagin] as the molecule, how does the “AUC(0-t)” value read?
A: The value was 1487.316 ± 407.361 ng·h/mL.

Q: And the Cmax?
A: The Cmax was 466.5 ± 116.920 ng/mL.

Q: And the “MRT(0-t)” value?
A: The value was 3.338 ± 1.011 h.

Q: And the Tmax?
A: The Tmax was 0.938 ± 0.125 h.

Q: And the t1/2?
A: Its t1/2 is 4.537 ± 2.442 h.

Q: Which “AUC(0-t)” value does the source give for `C[C@]12CC[C@H](O)C[C@H]1CC[C@@H]1[C@@H]2C(=O)[C@H](O)[C@]2(C)[C@@H](c3ccc(=O)oc3)CC[C@]12O` [CS01, pseudobufarenogin] here?
A: The value was 276.956 ± 60.642 ng·h/mL.

Q: And the Cmax?
A: The Cmax was 67.225 ± 14.218 ng/mL.

Q: What about the “MRT(0-t)” value of the same molecule?
A: The value was 4.614 ± 0.481 h.

Q: What about the Tmax of the same molecule?
A: The Tmax was 0.75 ± 0 h.

Q: And the t1/2?
A: Its t1/2 is 3.944 ± 1.276 h.

Q: For `C[C@]12CC[C@H]3[C@@H](CC[C@]4(O)C[C@@H](O)CC[C@]34C=O)[C@@]1(O)CC[C@@H]2c1ccc(=O)oc1` [CS04, hellebrigenin], which “AUC(0-t)” value is on record?
A: Its value is 104.246 ± 20.661 ng·h/mL.

Q: And the Cmax?
A: Its Cmax is 13.35 ± 2.243 ng/mL.

Q: And the “MRT(0-t)” value?
A: The value was 6.478 ± 1.035 h.

Q: What about the Tmax of the same molecule?
A: Its Tmax is 1.438 ± 0.657 h.

Q: What about the t1/2 of the same molecule?
A: Its t1/2 is 4.884 ± 2.116 h.
